Assays:
Rattus norvegicus [1] = species on record: Rattus norvegicus; assay: Compound was tested for inhibition of uptake of [14C]5-HT (5-HT) into rat whole brain, in vitro; Not determined.; type: functional
How it was run: (§1)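 Rat brain synaptosomes (Whittaker method) incubated with labelled monoamine (1 × 10^-7 mol final) at 37 °C with or without drug. [14C]NE and [14C]5-HT uptake in Krebs-Henseleit bicarbonate pH 7.4 with 11 mmol glucose; [3H]DA uptake in phosphate buffer, corpus striatum synaptosomes. Time: 5 min whole brain, 10 min hypothalamus. Nonspecific binding at 0 °C; membrane filtration, scintillation counting; IC50 from 3–4 concentrations, at least triplicate.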

Rattus norvegicus [2] = species on record: Rattus norvegicus; assay: Compound was tested for inhibition of uptake of [14C]norepinephrine (NE) into rat brain hypothalamus, in vitro; Not determined.; type: functional; how it was run: as §1
Mus musculus [3] = assay: Prevention of tetrabenazine (TBZ)-induced ptosis in mice after intraperitoneal administration.; type: functional, organism-based
How it was run: (§2)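 Mice given compound ip in 1% methylcellulose (10 mL/kg), 30 min before tetrabenazine 40 mg/kg base ip; solvent+TBZ control per test. Ptosis scored 30 min after TBZ (+1 min) as 100/50/0% (closed/half/open), not normalized.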

[4] = Acute toxicity in mice, after intraperitoneal administration.; type: organism-based; conditions: mouse, in vivo, ip
How it was run: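 Mice, groups of 10, given compound suspended in 1% methylcellulose ip at 10 mL/kg, then housed with food and water ad libitum. Observed hourly up to 6 h; deaths recorded at 24 and 48 h.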

Mus musculus [5] = assay: Prevention of tetrabenazine induced ptosis in mice following i.p. administration.; type: functional; conditions: ip; how it was run: as §2
[6] = Therapeutic index (TI), ratio of LD50 and ED50 (TBZ) in mice after i.p. administration; conditions: mouse, in vivo, ip

| Compound | IC50 (Rattus norvegicus [1]) | IC50 (Rattus norvegicus [2]) | ED50 (Mus musculus [3]) | LD50 [4] | ED50 (Mus musculus [5]) | selectivity ratio [6] |
| --- | --- | --- | --- | --- | --- | --- |
| CCCCOc1ccc([C@H]2c3ccccc3[C@H]3NCCC[C@@H]23)cc1 | No compound available | No compound available |  |  |  |  |
| COc1ccc2c(c1)[C@@H](c1ccc(C)cc1)[C@@H]1CCCN(C)[C@H]21 |  |  | No activity detected up to a dose of 1/5 LD50 ip in mice | 67 mg/kg |  |  |
| CCCCOc1ccc([C@H]2c3ccccc3[C@@H]3[C@H]2CCCN3C)cc1 | No compound available | No compound available |  |  |  |  |
| CN1CCC[C@H]2[C@@H](c3ccc(F)cc3)c3ccccc3[C@H]21 |  |  | No activity detected up to a dose of 1/5 LD50 ip in mice | 22 mg/kg |  |  |
| Nc1cccc([C@H]2c3ccccc3[C@H]3NCCC[C@@H]23)c1 |  |  |  | 28 mg/kg | 2 mg/kg |  |
| Cc1ccccc1[C@@H]1c2ccccc2[C@@H]2[C@H]1CCCN2C |  |  |  | 106 mg/kg | > 40 mg/kg |  |
| COc1ccc2c(c1)[C@@H](c1ccc(N)cc1)[C@@H]1CCCN[C@H]21 |  |  |  | 60 mg/kg | 1 mg/kg | 60 |
| Cc1ccc([C@@H]2c3ccccc3[C@H]3NCCC[C@@H]23)cc1N |  |  |  | 40 mg/kg | 2 mg/kg | 20 |
| Cc1ccccc1[C@H]1c2ccccc2[C@H]2NCCC[C@@H]12 |  |  | No activity detected up to a dose of 1/5 LD50 ip in mice | 52 mg/kg |  |  |
| CN1CCC[C@H]2[C@@H](c3ccc(N)cc3)c3ccccc3[C@H]21 |  |  |  | 7 mg/kg | 0.5 mg/kg | 14 |
| COc1ccc2c(c1)[C@H](c1ccc(C)cc1)[C@@H]1CCCN[C@H]21 |  |  | No activity detected up to a dose of 1/5 LD50 ip in mice | 54 mg/kg |  |  |
| Cc1cccc([C@@H]2c3ccccc3[C@@H]3[C@H]2CCCN3C)c1 |  |  |  | 134 mg/kg | 5 mg/kg |  |
| COc1ccc2c(c1)[C@H](c1ccc(N)cc1)[C@@H]1CCCN[C@H]21 |  |  | No activity detected up to a dose of 1/5 LD50 ip in mice | 50 mg/kg |  |  |
| Cc1cccc([C@H]2c3ccccc3[C@H]3NCCC[C@@H]23)c1 |  |  | No activity detected up to a dose of 1/5 LD50 ip in mice | 34 mg/kg |  |  |
| COc1ccc2c(c1)[C@@H](c1ccc(N(C)C)cc1)[C@@H]1CCCN[C@H]21 | No compound available | No compound available |  |  |  |  |
| c1ccc([C@H]2c3ccccc3[C@H]3NCCC[C@@H]23)cc1 |  |  | No activity detected up to a dose of 1/5 LD50 ip in mice | 50 mg/kg |  |  |
| Cc1ccc([C@H]2c3cc(O)ccc3[C@@H]3[C@H]2CCCN3C)cc1 |  |  | No activity detected up to a dose of 1/5 LD50 ip in mice | 9 mg/kg |  |  |
| CC(C)c1ccc([C@@H]2c3cc(O)ccc3[C@H]3NCCC[C@@H]23)cc1 |  |  | No activity detected up to a dose of 1/5 LD50 ip in mice | 50 mg/kg |  |  |
| Cc1ccc([C@@H]2c3cc(O)ccc3[C@@H]3[C@H]2CCCN3C)cc1 |  |  | No activity detected up to a dose of 1/5 LD50 ip in mice | 187 mg/kg |  |  |
| Cc1ccc([C@@H]2c3ccccc3[C@H]3NCCC[C@@H]23)cc1 |  |  |  | 60 mg/kg | 1 mg/kg | 60 |
| Cc1ccc([C@H]2c3ccccc3[C@@H]3[C@H]2CCCN3C)cc1 |  |  | No activity detected up to a dose of 1/5 LD50 ip in mice | < 1 mg/kg |  |  |
| CN1CCC[C@H]2[C@@H](c3ccccc3F)c3ccccc3[C@H]21 |  |  | No activity detected up to a dose of 1/5 LD50 ip in mice | 8 mg/kg |  |  |
| FC(F)(F)c1ccccc1[C@H]1c2ccccc2[C@H]2NCCC[C@@H]12 |  |  | No activity detected up to a dose of 1/5 LD50 ip in mice | 24 mg/kg |  |  |
| Oc1ccc([C@H]2c3ccccc3[C@H]3NCCC[C@@H]23)cc1 | No compound available | No compound available |  |  |  |  |

| Compound | IC50 (Rattus norvegicus [1]) | IC50 (Rattus norvegicus [2]) | ED50 (Mus musculus [3]) | LD50 [4] | ED50 (Mus musculus [5]) | selectivity ratio [6] |
| --- | --- | --- | --- | --- | --- | --- |
| Cc1ccccc1[C@H]1c2ccccc2[C@@H]2[C@H]1CCCN2C |  |  | No activity detected up to a dose of 1/5 LD50 ip in mice | 22 mg/kg |  |  |
| COc1cc2c(cc1OC)[C@@H]1[C@@H](CCCN1C)[C@@H]2c1ccccc1 | No compound available | No compound available |  |  |  |  |
| CC(C)c1ccc([C@H]2c3cc(O)ccc3[C@H]3NCCC[C@@H]23)cc1 |  |  | No activity detected up to a dose of 1/5 LD50 ip in mice | 90 mg/kg |  |  |
| Cc1ccc([C@H]2c3ccccc3[C@H]3NCCC[C@@H]23)cc1N |  |  | No activity detected up to a dose of 1/5 LD50 ip in mice | 45 mg/kg |  |  |
| COc1cc2c(cc1OC)[C@H]1NCCC[C@H]1[C@@H]2c1ccccc1 | No compound available | No compound available |  |  |  |  |
| Nc1ccc([C@H]2c3cc(O)ccc3[C@H]3NCCC[C@@H]23)cc1 |  |  | No activity detected up to a dose of 1/5 LD50 ip in mice | 85 mg/kg |  |  |
| CN(C)c1ccc([C@@H]2c3cc(O)ccc3[C@H]3NCCC[C@@H]23)cc1 |  |  | No activity detected up to a dose of 1/5 LD50 ip in mice | 159 mg/kg |  |  |
| COc1cc2c(cc1OC)[C@H]1NCCC[C@H]1[C@H]2c1ccc(N)cc1 |  |  | No activity detected up to a dose of 1/5 LD50 ip in mice | 94 mg/kg |  |  |
| Fc1ccc([C@H]2c3ccccc3[C@H]3NCCC[C@@H]23)cc1 |  |  | No activity detected up to a dose of 1/5 LD50 ip in mice | 61 mg/kg |  |  |
| Fc1ccccc1[C@H]1c2ccccc2[C@H]2NCCC[C@@H]12 |  |  | No activity detected up to a dose of 1/5 LD50 ip in mice | 71 mg/kg |  |  |
| COc1ccc2c(c1)[C@H](c1ccc(N(C)C)cc1)[C@@H]1CCCN[C@H]21 |  |  | No activity detected up to a dose of 1/5 LD50 ip in mice | 48 mg/kg |  |  |
| Cc1ccc([C@H]2c3ccccc3[C@H]3NCCC[C@@H]23)cc1 |  |  |  | 120 mg/kg | 20 mg/kg | 6 |
| COc1cc2c(cc1OC)[C@H]1NCCC[C@H]1[C@@H]2c1cccnc1 | No compound available | No compound available |  |  |  |  |
| COc1ccc2c(c1)[C@H](c1ccc(C)cc1)[C@@H]1CCCN(C)[C@H]21 |  |  | No activity detected up to a dose of 1/5 LD50 ip in mice | 6 mg/kg |  |  |
| CN1CCC[C@H]2[C@@H](c3ccccc3)c3ccccc3[C@H]21 |  |  | No activity detected up to a dose of 1/5 LD50 ip in mice | 36 mg/kg |  |  |
| COc1cc2c(cc1OC)[C@H]1NCCC[C@H]1[C@H]2c1ccccc1 |  |  | No activity detected up to a dose of 1/5 LD50 ip in mice | 70 mg/kg |  |  |
| CN(C)c1ccc([C@H]2c3cc(O)ccc3[C@H]3NCCC[C@@H]23)cc1 |  |  | No activity detected up to a dose of 1/5 LD50 ip in mice | 67 mg/kg |  |  |
| Cc1cccc([C@@H]2c3ccccc3[C@H]3NCCC[C@@H]23)c1 |  |  |  | 21 mg/kg | 0.3 mg/kg |  |
| COc1cc2c(cc1OC)[C@@H]1[C@@H](CCCN1C)[C@H]2c1ccccc1 |  |  | No activity detected up to a dose of 1/5 LD50 ip in mice | 70 mg/kg |  |  |
| Nc1cccc([C@@H]2c3ccccc3[C@H]3NCCC[C@@H]23)c1 |  |  |  | 40 mg/kg | 2 mg/kg | 20 |
| CCCN1CCC[C@H]2[C@@H](c3ccccc3)c3ccccc3[C@H]21 |  |  | No activity detected up to a dose of 1/5 LD50 ip in mice | 90 mg/kg |  |  |
| Cc1ccccc1[C@@H]1c2ccccc2[C@H]2NCCC[C@@H]12 |  |  | No activity detected up to a dose of 1/5 LD50 ip in mice | 80 mg/kg |  |  |
| Cc1ccc([C@H]2c3cc(O)ccc3[C@H]3NCCC[C@@H]23)cc1 |  |  | No activity detected up to a dose of 1/5 LD50 ip in mice | 34 mg/kg |  |  |
| Cc1cccc([C@H]2c3ccccc3[C@@H]3[C@H]2CCCN3C)c1 |  |  | No activity detected up to a dose of 1/5 LD50 ip in mice | 5 mg/kg |  |  |
